High-throughput results from PubChem BioAssay.
Many of the other results were omitted from the sample, so hits are more common in it than they were.
T cruzi inh = T. cruzi replication inhibition | T. cruzi beta-gal in NIH3T3, luminescence, 90 h | inhibition, % (test concentration not listed) | hit rate 1.4% among 300,000 | AID 1885;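 active = mean inhibition across valid replicates above about 55%, limit read from the data; inconclusive = mean below that limit but half or more replicates reach it; inactive = mean below it, under half of replicates reach it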;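 also: signal also drops with host cell toxicity which is not excluded here; higher percent means less beta-gal luminescence so fewer parasites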
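System – NIH/3T3 host cells with β-galactosidase reporter T. cruzi · Doses – single 50 nL compound addition per well in DMSO · Reagent – 5000 T. cruzi trypomastigotes/well · Medium – Low-serum DMEM with 2% FBS · Timing – ≥90 h infection period, 3 h prior cell attachment · Evaluation – parasite load inhibition, % · Technique – GalScreen luminescence, 60 min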
Lmaj promast = inhibitors of Leishmania major promastigote growth; Leishmania major promastigotes, resazurin fluorescence viability; inhibition, % at 10 µM; hit rate 9% among 200,000; in the data active = inhibition above about 50%;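 also: promastigotes grown with compound for 44 hours at 28 °C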
Redox H2O2 prof = compounds producing H2O2 with reducing agent – biochemical, NIH compound library profiling, artefact control for MLSCN library redox annotation, primary screen; DTT-dependent redox cycling H2O2, phenol red/HRP absorbance; 100% = 100 µM peroxide control, 0% = buffer; activation, % at 10 µM; hit rate 0.03% among 200,000; AID 878;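 active = activation of at least 50% relative to the plate's high and low controls in the primary single-dose screen; inactive = activation below 50%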;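 also: compound incubated with DTT at 0.8 mM final as the reducing agent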
MPTP inh = inhibitors of mitochondrial permeability transition pore; hit rate 1.4% among 360,000; isolated mouse mitochondria, Ca2+ swelling absorbance, 30 min; AID 602449; inhibition, % at 10 µM;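 active = inhibition of 50% or more, scaled per plate between neutral and stimulator controls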
Lipid droplet = hepatic lipid droplet formation modulation; inhibition, % at 6.5 µM; hit rate 0.4% among 240,000; AML12 mouse hepatocytes, oleate lipid droplets, BODIPY imaging; AID 1656;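 active = lipid droplet intensity inhibited by at least 50%, with more than 500 cells counted; inconclusive = wells with under 300 cells, treated as cytotoxic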
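Technique: fluorescence imaging, 20x objective, two fields per well / Assay system: AML12 hepatocytes (mouse) / Measure: % inhibition of lipid droplet signal / Doses: 6.5 µM single-point dosing / Incubation: overnight exposure / Reagent: 100 µM oleic acid challenge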
Each line names hits and unclear results; the compound was inactive in the other large screens.

OCC1(Cc2ccc(Cl)cc2)CCN(CC2CC=CCC2)CC1 (stereo unspecified)	Lmaj promast 87.4
COc1cc(CN2CCCC(C(=O)c3ccc4c5c(cccc35)CC4)C2)cc(OC)c1O (stereo unspecified)	Lmaj promast 99
Cc1ccccc1Nc1cc(C(=O)NCc2ccco2)c2ccccc2n1	Lmaj promast 76
O=C(Nc1cc(C(F)(F)F)cc(C(F)(F)F)c1)[C@H]1O[C@@H](n2ccc(=O)[nH]c2=O)[C@H](O)[C@@H]1O	none (no result: T cruzi inh, Lmaj promast, Redox H2O2 prof, Lipid droplet)
COc1cccc(CC2(CO)CCCN(Cc3ccc(OC)c(C)c3OC)C2)c1 (stereo unspecified)	none (no result: Lmaj promast, Redox H2O2 prof)
CCn1c(C)nc2cc(C(=O)NNC(=S)NC(=O)c3ccc(OC)cc3)ccc21	Lmaj promast 94
NC(=O)CC(NC(=O)Cc1ccc(Cl)cc1)c1ccc(NC2CC3CCC2C3)c([N+](=O)[O-])c1 (stereo unspecified)	none (no result: Lmaj promast, Redox H2O2 prof)
Cc1nn(-c2ccccc2)c2c1CC(=O)Nc1ccccc1-2	none (no result: T cruzi inh, Lmaj promast, Redox H2O2 prof, Lipid droplet)
CC1(C)CC(=O)C2=C(C1)OC(N)=C(C#N)C2c1cn(-c2ccccc2)nc1-c1ccccc1 (stereo unspecified)	Lmaj promast 89.8
COCc1cc(CN2CCCC2)c(O)c2ncccc12	T cruzi inh 64, Lmaj promast 100 (no result: Lipid droplet)
Cc1ccc(NC(=O)CN2CCN(Cc3ccccc3)CC2)cc1F	none (no result: Lmaj promast, Redox H2O2 prof)
Cc1cc(C2(c3ccc(O)c(C)c3)C(=O)Nc3ccccc32)ccc1O	Lmaj promast 93.0 (no result: Lipid droplet)
O=C1c2ccccc2C(c2nnnn2-c2ccc3c(c2)OCCO3)N1Cc1cccs1 (stereo unspecified)	none (no result: T cruzi inh, Lmaj promast, Redox H2O2 prof, Lipid droplet)
O=C(Nc1ccc(F)cc1)c1nn(-c2ccccc2)c(=O)cc1Cl	Lmaj promast 98.0
CC(OC(=O)CCN=C1NS(=O)(=O)c2ccccc21)C(=O)Nc1ccc(F)c(F)c1F (stereo unspecified)	none (no result: Lmaj promast, Redox H2O2 prof, Lipid droplet)
CCN(CC)c1ccc(NC(=O)CN2CCN(c3ccc(F)cc3)CC2)cc1	Lmaj promast 72 (no result: Lipid droplet)
CCCNC(=O)Nc1cc(OCC)c(N2CCOCC2)cc1OCC	none (no result: Lipid droplet)
CCn1c(SCC(=O)Nc2sc3c(c2C#N)CCCC3)nnc1-c1ccco1	T cruzi inh 55
CCN(CC)CCCOC(=O)C(c1ccccc1)c1ccccc1	Lmaj promast 86
COc1ccccc1N=NNc1ccccc1OC	none (no result: T cruzi inh, Lmaj promast, Redox H2O2 prof, Lipid droplet)
CCC(c1nnnn1CCc1ccccc1)N(Cc1ccco1)Cc1cc2c(C)ccc(C)c2[nH]c1=O (stereo unspecified)	T cruzi inh 55, Lmaj promast 87 (no result: Lipid droplet)
Cc1ccc(-c2c[n+](CC(=O)c3cccs3)c3n2CCC3)cc1	none (no result: Lmaj promast, Redox H2O2 prof)
COc1ccc(C(=O)C2CCCN(C3Cc4ccccc4C3)C2)cc1OC (stereo unspecified)	Lmaj promast 92.8
CCCn1c2c(c(=N)c3c1CCC3)CCCC2	Lmaj promast 100
O=C(N=Nc1c(O)n(Cc2ccccc2)c2ccccc12)c1ccc(O)cc1	Lmaj promast 91
CC[N+](CC)(CC)C/C=C/CN1CCCCC1	Lmaj promast 58.4
O=C1CCC(=O)N1c1ccc(NCCc2cccc(F)c2)c([N+](=O)[O-])c1	none
O=C(NC1CCCN(CCc2ccccc2)C1)C1CCCC1 (stereo unspecified)	T cruzi inh 55 (no result: Lmaj promast, Redox H2O2 prof)
NS(=O)(=O)c1cccc(NC(=S)NC(=O)C23CC4CC(CC(C4)C2)C3)c1	none
O=C(NCCCN1CCCC1)c1cc2c(Cl)nc3ccccc3c2s1	Lmaj promast 90
NNc1nc(Nc2ccccc2)nc(N2CCCCC2)n1	Lmaj promast 100.0
CC(=O)c1ccccc1OCC(O)CN1CCN(CCN2C(=O)c3cccc4cccc(c34)C2=O)CC1 (stereo unspecified)	Lmaj promast 99 (no result: Lipid droplet)
Cc1ccc(C#N)c(SCCN2CCCCC2)n1	none (no result: Lmaj promast, Redox H2O2 prof)
c1cnc2ccc(C(c3nnnn3C3CCCCC3)N3CCN(C4CCCCC4)CC3)cc2c1 (stereo unspecified)	T cruzi inh 69, Lmaj promast 99 (no result: Lipid droplet)
O=C(Cc1ccc([N+](=O)[O-])cc1)N/N=C/c1ccc([N+](=O)[O-])o1	T cruzi inh 107.2, Lmaj promast 100.1
COc1ccc(NC(=O)Nc2nc3c(s2)CCCC3)cc1	Lmaj promast 54
COc1ccc(CCNC(=O)C2CC(O)CN2S(=O)(=O)c2ccc(Cl)cc2)cc1OC (stereo unspecified)	none (no result: T cruzi inh, Lmaj promast, Redox H2O2 prof, Lipid droplet)
OCCN1CCN(c2cc(C(F)(F)F)nc3c(F)cccc23)CC1	none (no result: T cruzi inh, Lmaj promast, Redox H2O2 prof)
O=C1c2ccccc2C(O)(c2ncc[nH]2)N1CCc1ccccc1 (stereo unspecified)	Lmaj promast 95.4
CC1(C)CC(=O)C2=C(C1)Nc1ccccc1NC2c1ccc2c(c1)OCO2 (stereo unspecified)	Lmaj promast 51 (no result: Lipid droplet)
Cc1cc(C)n(CC(=O)N/N=C/c2cc([N+](=O)[O-])ccc2O)n1	none
